Reference: PMC8480316 (Chemical Science, 2021)
Where a SMILES comes first, the peptide text is derived from it. Bridges are numbered along the chain shown (N, C = ends). The star is where a group is joined. βGlc = OC[C@H]1O[C@@H](*)[C@H](O)[C@@H](O)[C@@H]1O

What was measured:
[1] = molecular target: toll-like receptor 4 (TLR4) (Homo sapiens, UniProt O00206); type: binding; conditions: ELISA, result in words
Outline: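 Antagonism of LPS–TLR4 binding measured by ELISA, read as optical density at 450 nm. Each sample was run as four parallel experiments, with OD reported as mean ± standard deviation. IC50 values were derived from dose–response curves.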

thermal stability assay = type: physicochemical; conditions: heating experiments, 95 °C for 3 h
carboxypeptidase Y = test: carboxypeptidase Y-treatment experiments; type: in vitro ADME; conditions: 28 °C for 12 h, pH 6.0

Sequence of toll-like receptor 4 (TLR4) (O00206 24-839): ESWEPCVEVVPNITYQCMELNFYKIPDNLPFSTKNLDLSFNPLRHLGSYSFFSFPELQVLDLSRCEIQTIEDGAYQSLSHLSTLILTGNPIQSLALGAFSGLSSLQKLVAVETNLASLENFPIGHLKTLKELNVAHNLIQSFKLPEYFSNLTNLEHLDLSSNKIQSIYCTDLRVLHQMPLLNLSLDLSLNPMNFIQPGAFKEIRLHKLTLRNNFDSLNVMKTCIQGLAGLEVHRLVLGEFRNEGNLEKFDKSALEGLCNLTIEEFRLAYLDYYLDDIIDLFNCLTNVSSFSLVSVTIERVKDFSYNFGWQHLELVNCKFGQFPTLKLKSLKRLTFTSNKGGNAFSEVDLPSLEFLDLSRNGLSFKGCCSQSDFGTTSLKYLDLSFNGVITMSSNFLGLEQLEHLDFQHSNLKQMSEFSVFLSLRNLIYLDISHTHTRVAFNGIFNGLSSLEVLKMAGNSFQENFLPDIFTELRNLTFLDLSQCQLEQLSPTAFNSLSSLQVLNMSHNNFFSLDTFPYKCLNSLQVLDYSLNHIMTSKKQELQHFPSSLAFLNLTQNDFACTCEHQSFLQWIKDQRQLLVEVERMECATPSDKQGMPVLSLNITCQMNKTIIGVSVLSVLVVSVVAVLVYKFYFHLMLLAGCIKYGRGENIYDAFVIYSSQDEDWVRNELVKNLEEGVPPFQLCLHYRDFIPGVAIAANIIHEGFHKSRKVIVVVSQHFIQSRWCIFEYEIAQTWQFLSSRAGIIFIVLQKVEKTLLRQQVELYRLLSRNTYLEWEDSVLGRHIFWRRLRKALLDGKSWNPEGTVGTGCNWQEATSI
Sequence of toll-like receptor 4 (TLR4) (Q9Y6Y9 17-160 partner limits assumed): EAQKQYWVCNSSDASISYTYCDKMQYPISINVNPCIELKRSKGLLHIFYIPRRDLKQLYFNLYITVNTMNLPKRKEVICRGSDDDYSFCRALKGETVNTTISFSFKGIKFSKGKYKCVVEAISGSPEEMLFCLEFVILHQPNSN

Compound | antagonistic (inhibitory) activity against the binding of LPS to TLR4 [1] | thermal stability (thermal stability assay) | proteolytic stability (carboxypeptidase Y)
stlassin I4C [compound 21] | comparable inhibitory activities to stlassin (1) |  | 
CC[C@H](C)[C@@H]1NC(=O)[C@H](C(C)C)NC(=O)[C@H](C(C)C)NC(=O)[C@H](CC(C)C)NC(=O)C[C@@H](C(=O)N[C@@H](Cc2c[nH]c3ccccc23)C(=O)N[C@@H](CC(N)=O)C(=O)N[C@@H](C)C(=O)N2CCC[C@H]2C(=O)NCC(=O)N[C@@H](Cc2c[nH]c3ccccc23)C(=O)N[C@@H](Cc2ccc(O[C@@H]3O[C@H](CO)[C@@H](O)[C@H](O)[C@H]3O)cc2)C(=O)O)NC(=O)[C@H](C)NC(=O)[C@H](CCC(N)=O)NC(=O)[C@H](C(C)C)NC1=O [compound 20, stlassin F15Y-I] (LVVIVQADWNAPGWY(βGlc)-OH; lactam N-8) | comparable inhibitory activities to stlassin (1) |  | 
stlassin V2C/A11C [compound 18] |  | similarly high stability to that of 1 | similarly high stability to that of 1
